Active and inactive are the calls of the source. The rule behind the calls is not given here.
What was measured:
HeLa [1] = assay: Induction of apoptosis in human HeLa cells assessed as necrotic cells at 4 uM incubated for 48 hrs by annexin-V-FITC and PI staining based flow cytometry analysis (reference value: 0.18 %); assay type: functional
HeLa [2] = assay: Induction of apoptosis in human HeLa cells assessed as viable cells at 4 uM incubated for 48 hrs by annexin-V-FITC and PI staining based flow cytometry analysis (reference value: 97.34 %); assay type: functional; settings: read-out: Activity
A2780 [3] = assay: Antitumor activity against human A2780 cells xenografted in Balb/c mouse assessed as tumor growth inhibition administered every two days by caliper analysis; assay type: functional; settings: dose 25-50 mg/kg
In short: (§1)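 Nude mice carried A2780 cells implanted in PBS in the right flank. When tumors reached 100 mm³, mice were randomized into four groups (n = 10): vehicle, 25 or 50 mg/kg test compound, and PTX 10 mg/kg. Dosing was every two days; vehicle was 10% castor oil and 10% DMSO in PBS. Volume (π/6 × length × width²) and body weight were measured by caliper and scale at each dose. Tumors were excised and weighed at the end.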

Jurkat [4] = assay: Induction of DNA damage in human Jurkat cells at 100 to 400 nM incubated for 48 hrs by EB staining based analysis; assay type: functional, cell-based; settings: dose 100-400 nM
In short: (§2)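 Jurkat cells were exposed to graded concentrations, MMC 200 nM positive control or DMSO for 48 h at 37 °C, with work done in darkness. Cells were embedded in LM agarose on comet slides and lysed for 2 h at 4 °C. Slides were unwound in 1 mM EDTA/200 mM NaOH for 30 min, electrophoresed at 25 V for 15 min, stained with ethidium bromide and imaged by fluorescence microscopy. Tail moment was scored.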

HeLa [5] = assay: Induction of apoptosis in human HeLa cells assessed as viable cells at 2 uM incubated for 48 hrs by annexin-V-FITC and PI staining based flow cytometry analysis (reference value: 97.34 %); assay type: functional; settings: read-out: Activity
HeLa [6] = assay: Induction of apoptosis in human HeLa cells assessed as early apoptotic cells at 2 uM incubated for 48 hrs by annexin-V-FITC and PI staining based flow cytometry analysis (reference value: 2.25 %); assay type: functional
HeLa [7] = assay: Induction of cell cycle arrest in human HeLa cells assessed as upregulation of cyclinB1 protein expression at 0.8 to 3.2 uM by Western blot analysis; assay type: functional, cell-based; settings: dose 0.8-3.2 µM
In short: (§3)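 HeLa cells were treated with graded concentrations or DMSO, washed in PBS and lysed. Protein was measured by BCA, separated by SDS-PAGE and transferred to PVDF. Membranes were blocked in 5% BSA/TBST, incubated with primary antibodies overnight at 4 °C, then with HRP secondary antibodies. Bands were detected by chemiluminescence.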

HeLa [8] = assay: Induction of cell cycle arrest in human HeLa cells assessed as upregulation of BubR1 protein expression at 0.8 to 3.2 uM by Western blot analysis; assay type: functional, cell-based; settings: dose 0.8-3.2 µM; in short: as §3
HeLa [9] = assay: Induction of cell cycle arrest in human HeLa cells assessed as upregulation of p-histone-H3 protein expression at 0.8 to 3.2 uM by Western blot analysis; assay type: functional, cell-based; settings: dose 0.8-3.2 µM; in short: as §3
Tubulin (Homo sapiens) [10] = target: T1, Tubulin (Homo sapiens) (UniProt P68371+Q9H4B7+P0DPH7+P68366+Q13509+Q71U36+P04350+Q3ZCM7+P07437+P68363+Q9BQE3+Q6PEY2+Q13885+Q9BVA1+Q9BUF5); assay: Inhibition of tubulin polymerization in human HeLa cells assessed as shrink in cell border at 100 to 200 nM incubated for overnight by DAPI staining based immunofluorescence assay; settings: dose 100-200 nM
In short: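 HeLa cells were treated overnight with a range of concentrations or DMSO. Cells were fixed in methanol, permeabilized with 0.1% Triton X-100 and blocked in 3% BSA for 1 h. They were stained with α-tubulin monoclonal antibody overnight at 4 °C, then Alexa 488 secondary antibody, with DAPI counterstain for 10 min. Images were taken by confocal microscopy.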

[11] = Toxicity in Balb/c mouse xenografted with human A2780 cells assessed as effect on body weight at 25 to 50 mg/kg administered every two days; assay type: organism-based; settings: in vivo, dose 25-50 mg/kg; in short: as §1
A549 = assay: Antiproliferative activity against human A549 cells assessed as reduction in cell viability incubated for 48 hrs by MTT assay; assay type: functional, cell-based; settings: A549, 48 h
In short: (§4)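 Cells were grown in DMEM with 10% FBS and penicillin/streptomycin at 37 °C and 5% CO2. They were seeded for 24 h, then treated with graded concentrations for 48 h. MTT (5 mg/mL) was added for a further 4 h at 37 °C. Formazan was dissolved in DMSO and absorbance read at 570 nm. IC50 was taken from the concentration-response curve.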

HeLa [12] = assay: Induction of apoptosis in human HeLa cells assessed as early apoptotic cells at 4 uM incubated for 48 hrs by annexin-V-FITC and PI staining based flow cytometry analysis (reference value: 2.25 %); assay type: functional
HeLa [13] = assay: Induction of apoptosis in human HeLa cells assessed as early apoptotic cells at 1 uM incubated for 48 hrs by annexin-V-FITC and PI staining based flow cytometry analysis (reference value: 2.25 %); assay type: functional
Tubulin (Homo sapiens) [14] = target: T1, Tubulin (Homo sapiens); assay: Inhibition of tubulin polymerization in human HeLa cells assessed as disorganisation of microtubule at 100 to 200 nM incubated for overnight by DAPI staining based immunofluorescence assay; assay type: cell-based; settings: dose 100-200 nM
In short: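 HeLa cells were exposed overnight to a range of compound concentrations, with DMSO as the negative control. Cells were fixed in methanol, permeabilised with 0.1% Triton X-100 and blocked in 3% BSA for 1 h. They were probed with anti-α-tubulin monoclonal antibody overnight at 4 °C, then an Alexa 488 secondary antibody. Nuclei were stained with DAPI for 10 min at room temperature, and cells were imaged by confocal fluorescence microscopy.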

HCT-116 = assay: Antiproliferative activity against human HCT-116 cells assessed as reduction in cell viability incubated for 48 hrs by MTT assay; assay type: functional, cell-based; settings: HCT-116, 48 h; in short: as §4
A2780 [15] = assay: Antitumor activity against human A2780 cells xenografted in Balb/c mouse assessed as reduction in tumor weight at 25 to 50 mg/kg administered every two days; assay type: functional, organism-based; settings: dose 25-50 mg/kg; in short: as §1
[16] = Toxicity in Balb/c mouse xenografted with human A2780 cells assessed as adverse effect at 25 to 50 mg/kg administered every two days; assay type: organism-based; settings: in vivo, dose 25-50 mg/kg
HeLa [17] = assay: Induction of apoptosis in human HeLa cells assessed as viable cells at 1 uM incubated for 48 hrs by annexin-V-FITC and PI staining based flow cytometry analysis (reference value: 97.34 %); assay type: functional; settings: read-out: Activity
Jurkat [18] = assay: Induction of DNA damage in human Jurkat cells assessed as increase in DNA lesion incubated for 48 hrs by comet assay; assay type: functional, cell-based; settings: dose 100-400 nM; in short: as §2
HeLa [19] = assay: Inhibition of colony formation in human HeLa cells incubated for 48 hrs followed by replacement with fresh medium and further incubation for 7 to 10 days by gentian violet staining based assay; assay type: functional, cell-based; settings: dose 0.5-8 µM
In short: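 HeLa cells in six-well plates were grown for 24 h at 37 °C, then treated with graded concentrations or DMSO for 48 h. Medium was replaced with fresh medium for a further 7–10 days. Colonies were stained with gentian violet for 30 min, washed with PBS and counted relative to control.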

HeLa [20] = assay: Antiproliferative activity against human HeLa cells assessed as reduction in cell viability incubated for 48 hrs by MTT assay; assay type: functional, cell-based; in short: as §4
HeLa [21] = assay: Induction of apoptosis in human HeLa cells assessed as late apoptotic cells at 2 uM incubated for 48 hrs by annexin-V-FITC and PI staining based flow cytometry analysis (reference value: 0.23 %); assay type: functional

inhibition (Tubulin (Homo sapiens) [10]): Active
IC50 (A549): 1190 nM
inhibition (Tubulin (Homo sapiens) [14]): Active
IC50 (HCT-116): 630 nM
IC50 (HeLa [20]): 870 nM
Structure (SMILES): COc1ccc(C2N=C2c2cc(OC)c(OC)c(OC)c2)cc1F (stereo not drawn)
Activity (HeLa [1]): 0.56%
viability at 4 µM (HeLa [2]): 63.5%
TGI (A2780 [3]): Dose-dependent effect
Activity (Jurkat [4]): Active
viability at 2 µM (HeLa [5]): 74.7%
Activity (HeLa [6]): 18.98%
Activity (HeLa [7]): Active
Activity (HeLa [8]): Active
Activity (HeLa [9]): Active
Activity [11]: Non-Toxic
Activity (HeLa [12]): 28.43%
Activity (HeLa [13]): 2.86%
Activity (A2780 [15]): Active
Activity [16]: Non-Toxic
viability at 1 µM (HeLa [17]): 95.5%
Activity (Jurkat [18]): Dose-dependent effect
inhibition (HeLa [19]): Dose-dependent effect
Activity (HeLa [21]): 5.72%

— ChEMBL document CHEMBL4732206, “Novel diaryl-2H-azirines: Antitumor hybrids for dual-targeting tubulin and DNA” (Eur J Med Chem, 2021)
